Test results taken from ChEMBL document CHEMBL1770131, “Radiosynthesis and preliminary evaluation of 4-[18F]fluoro-N-[4-[6-(isopropylamino)pyrimidin-4-yl]-1,3-thiazol-2-yl]-N-methylbenzamide as a new positron emission tomography ligand for metabotropic glutamate receptor subtype 1” (Bioorg Med Chem Lett, 2011).
Active and inactive are the calls of the source. No cut-off for these calls is given here.

Key:
Conditions in all cases: 1 M, tested as the 18F-labelled form
[1] = target: Metabotropic glutamate receptor 1 (Rattus norvegicus) (UniProt P23385); test: Binding affinity to mGluR1 in rat striatum at 1 MBq/ml after 30 mins by autoradiography in presence of 1 uM of mGluR5 antagonist MPEP; format: tissue-based
Chain of Metabotropic glutamate receptor 1 (Rattus norvegicus) (P23385 19-1199 limits assumed): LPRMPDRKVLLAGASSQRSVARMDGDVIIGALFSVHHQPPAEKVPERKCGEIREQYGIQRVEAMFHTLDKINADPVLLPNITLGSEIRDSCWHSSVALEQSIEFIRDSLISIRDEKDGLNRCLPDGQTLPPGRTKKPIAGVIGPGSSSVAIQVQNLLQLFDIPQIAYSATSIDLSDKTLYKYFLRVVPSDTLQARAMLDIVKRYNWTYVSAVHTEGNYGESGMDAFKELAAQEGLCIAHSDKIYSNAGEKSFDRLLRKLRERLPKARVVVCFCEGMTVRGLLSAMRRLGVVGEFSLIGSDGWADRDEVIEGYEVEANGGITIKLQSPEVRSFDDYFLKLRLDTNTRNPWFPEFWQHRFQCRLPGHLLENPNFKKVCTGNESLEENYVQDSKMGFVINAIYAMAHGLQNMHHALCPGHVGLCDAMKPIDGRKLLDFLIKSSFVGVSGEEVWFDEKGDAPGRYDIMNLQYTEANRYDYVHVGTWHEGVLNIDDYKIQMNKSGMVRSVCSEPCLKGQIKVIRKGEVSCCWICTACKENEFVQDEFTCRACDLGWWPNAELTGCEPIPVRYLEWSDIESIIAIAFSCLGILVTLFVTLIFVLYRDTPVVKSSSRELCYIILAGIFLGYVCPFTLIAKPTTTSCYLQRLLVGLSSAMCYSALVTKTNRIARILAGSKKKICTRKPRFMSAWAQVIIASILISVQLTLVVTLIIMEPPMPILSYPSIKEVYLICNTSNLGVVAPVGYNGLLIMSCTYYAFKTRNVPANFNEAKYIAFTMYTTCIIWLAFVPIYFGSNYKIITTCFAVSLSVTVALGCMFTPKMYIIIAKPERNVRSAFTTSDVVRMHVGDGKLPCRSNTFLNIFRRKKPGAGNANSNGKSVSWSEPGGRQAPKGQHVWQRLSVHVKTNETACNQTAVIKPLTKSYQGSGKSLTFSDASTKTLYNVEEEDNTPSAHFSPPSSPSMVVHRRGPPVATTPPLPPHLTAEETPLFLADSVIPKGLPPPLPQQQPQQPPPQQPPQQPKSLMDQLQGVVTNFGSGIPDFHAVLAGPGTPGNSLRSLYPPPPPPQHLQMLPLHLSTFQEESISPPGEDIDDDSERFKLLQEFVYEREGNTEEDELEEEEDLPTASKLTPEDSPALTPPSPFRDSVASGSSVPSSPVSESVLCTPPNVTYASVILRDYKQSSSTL
How it was run: (§1)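 Rat brain sections pre-incubated 3 × 5 min at room temperature in Tris-HCl (50 mM, pH 7.4, 1.2 mM MgCl2, 2 mM CaCl2). Then incubated 30 min at room temperature in fresh buffer with radioligand (1 MBq/mL; in saline with 5% ethanol and Tween80), with or without 1 µM unlabeled ligand, JNJ16259685 or MPEP. Washed 3 × 5 min in cold buffer, dipped in cold water, air-dried, exposed to imaging plate.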

[2] = target: Metabotropic glutamate receptor 1 (Rattus norvegicus) (UniProt P23385); test: Binding affinity to mGluR1 in rat thalamus at 1 MBq/ml after 30 mins by autoradiography in presence of 1 uM non-radiolabeled compound; format: tissue-based; how it was run: as §1
[3] = target: Metabotropic glutamate receptor 1 (Rattus norvegicus) (UniProt P23385); test: Binding affinity to mGluR1 in rat thalamus at 1 MBq/ml after 30 mins by autoradiography in presence of 1 uM of mGluR1 antagonist JNJ16259685; format: tissue-based; how it was run: as §1
[4] = target: Metabotropic glutamate receptor 1 (Rattus norvegicus) (UniProt P23385); test: Binding affinity to mGluR1 in rat thalamus at 1 MBq/ml after 30 mins by autoradiography in presence of 1 uM of mGluR5 antagonist MPEP; format: tissue-based; how it was run: as §1
[5] = target: Metabotropic glutamate receptor 1 (Rattus norvegicus) (UniProt P23385); test: Binding affinity to mGluR1 in rat pons-medulla at 1 MBq/ml after 30 mins by autoradiography in presence of 1 uM of mGluR1 antagonist JNJ16259685; how it was run: as §1
[6] = target: Metabotropic glutamate receptor 1 (Rattus norvegicus) (UniProt P23385); test: Binding affinity to mGluR1 in rat striatum at 1 MBq/ml after 30 mins by autoradiography in presence of 1 uM non-radiolabeled compound; format: tissue-based; how it was run: as §1
[7] = target: Metabotropic glutamate receptor 1 (Rattus norvegicus) (UniProt P23385); test: Binding affinity to mGluR1 in rat cerebellum at 1 MBq/ml after 30 mins by autoradiography in presence of 1 uM of mGluR1 antagonist JNJ16259685; format: tissue-based; how it was run: as §1
[8] = target: Metabotropic glutamate receptor 1 (Rattus norvegicus) (UniProt P23385); test: Binding affinity to mGluR1 in rat whole brain at 1 MBq/ml after 30 mins by autoradiography in presence of 1 uM of mGluR1 antagonist JNJ16259685; how it was run: as §1
[9] = target: Metabotropic glutamate receptor 1 (Rattus norvegicus) (UniProt P23385); test: Binding affinity to mGluR1 in rat cerebellum at 1 MBq/ml after 30 mins by autoradiography; format: tissue-based; how it was run: as §1
[10] = target: Metabotropic glutamate receptor 1 (Rattus norvegicus) (UniProt P23385); test: Binding affinity to mGluR1 in rat pons-medulla at 1 MBq/ml after 30 mins by autoradiography in presence of 1 uM of mGluR5 antagonist MPEP; how it was run: as §1
[11] = target: Metabotropic glutamate receptor 1 (Rattus norvegicus) (UniProt P23385); test: Binding affinity to mGluR1 in rat striatum at 1 MBq/ml after 30 mins by autoradiography; format: tissue-based; how it was run: as §1
[12] = target: Metabotropic glutamate receptor 1 (Rattus norvegicus) (UniProt P23385); test: Binding affinity to mGluR1 in rat pons-medulla at 1 MBq/ml after 30 mins by autoradiography; how it was run: as §1
[13] = target: Metabotropic glutamate receptor 1 (Rattus norvegicus) (UniProt P23385); test: Binding affinity to mGluR1 in rat cerebral cortex at 1 MBq/ml after 30 mins by autoradiography in presence of 1 uM of mGluR5 antagonist MPEP; format: tissue-based; how it was run: as §1
[14] = target: Metabotropic glutamate receptor 1 (Rattus norvegicus) (UniProt P23385); test: Binding affinity to mGluR1 in rat hippocampus at 1 MBq/ml after 30 mins by autoradiography; format: tissue-based; how it was run: as §1
[15] = target: Metabotropic glutamate receptor 1 (Rattus norvegicus) (UniProt P23385); test: Binding affinity to mGluR1 in rat thalamus at 1 MBq/ml after 30 mins by autoradiography; format: tissue-based; how it was run: as §1
[16] = target: Metabotropic glutamate receptor 1 (Rattus norvegicus) (UniProt P23385); test: Binding affinity to mGluR1 in rat cerebellum at 1 MBq/ml after 30 mins by autoradiography in presence of 1 uM of mGluR5 antagonist MPEP; format: tissue-based; how it was run: as §1
[17] = target: Metabotropic glutamate receptor 1 (Rattus norvegicus) (UniProt P23385); test: Binding affinity to mGluR1 in rat cerebellum at 1 MBq/ml after 30 mins by autoradiography in presence of 1 uM non-radiolabeled compound; format: tissue-based; how it was run: as §1
[18] = target: Metabotropic glutamate receptor 1 (Rattus norvegicus) (UniProt P23385); test: Binding affinity to mGluR1 in rat pons-medulla at 1 MBq/ml after 30 mins by autoradiography in presence of 1 uM non-radiolabeled compound; how it was run: as §1
[19] = target: Metabotropic glutamate receptor 1 (Rattus norvegicus) (UniProt P23385); test: Binding affinity to mGluR1 in rat hippocampus at 1 MBq/ml after 30 mins by autoradiography in presence of 1 uM non-radiolabeled compound; format: tissue-based; how it was run: as §1
[20] = target: Metabotropic glutamate receptor 1 (Rattus norvegicus) (UniProt P23385); test: Binding affinity to mGluR1 in rat cerebral cortex at 1 MBq/ml after 30 mins by autoradiography; format: tissue-based; how it was run: as §1
[21] = target: Metabotropic glutamate receptor 1 (Rattus norvegicus) (UniProt P23385); test: Binding affinity to mGluR1 in rat striatum at 1 MBq/ml after 30 mins by autoradiography in presence of 1 uM of mGluR1 antagonist JNJ16259685; format: tissue-based; how it was run: as §1
[22] = target: Metabotropic glutamate receptor 1 (Rattus norvegicus) (UniProt P23385); test: Binding affinity to mGluR1 in rat cerebral cortex at 1 MBq/ml after 30 mins by autoradiography in presence of 1 uM of mGluR1 antagonist JNJ16259685; format: tissue-based; how it was run: as §1
[23] = target: Metabotropic glutamate receptor 1 (Rattus norvegicus) (UniProt P23385); test: Binding affinity to mGluR1 in rat hippocampus at 1 MBq/ml after 30 mins by autoradiography in presence of 1 uM of mGluR1 antagonist JNJ16259685; format: tissue-based; how it was run: as §1
[24] = target: Metabotropic glutamate receptor 1 (Rattus norvegicus) (UniProt P23385); test: Binding affinity to mGluR1 in rat hippocampus at 1 MBq/ml after 30 mins by autoradiography in presence of 1 uM of mGluR5 antagonist MPEP; format: tissue-based; how it was run: as §1
[25] = target: Metabotropic glutamate receptor 1 (Rattus norvegicus) (UniProt P23385); test: Binding affinity to mGluR1 in rat whole brain at 1 MBq/ml after 30 mins by autoradiography in presence of 1 uM non-radiolabeled compound; how it was run: as §1
[26] = target: Metabotropic glutamate receptor 1 (Rattus norvegicus) (UniProt P23385); test: Binding affinity to mGluR1 in rat cerebral cortex at 1 MBq/ml after 30 mins by autoradiography in presence of 1 uM non-radiolabeled compound; format: tissue-based; how it was run: as §1

Activity [1]: 497 PSL/mm2
Activity [2]: inactive
Activity [3]: inactive
Activity [4]: 618 PSL/mm2
Activity [5]: inactive
Activity [6]: inactive
Activity [7]: inactive
Activity [8]: 6.7 PSL/mm2
Activity [9]: 719 PSL/mm2
Activity [10]: 181 PSL/mm2
Activity [11]: 568 PSL/mm2
Activity [12]: 222 PSL/mm2
Activity [13]: 316 PSL/mm2
Activity [14]: 680 PSL/mm2
Activity [15]: 739 PSL/mm2
Activity [16]: 683 PSL/mm2
Activity [17]: inactive
Activity [18]: inactive
Activity [19]: inactive
Activity [20]: 375 PSL/mm2
Activity [21]: inactive
Activity [22]: inactive
Activity [23]: inactive
Activity [24]: 602 PSL/mm2
Activity [25]: 6.9 PSL/mm2
Activity [26]: inactive
SMILES: CC(C)Nc1cc(-c2csc(N(C)C(=O)c3ccc(F)cc3)n2)ncn1
